Consider 93 compounds from PubChem BioAssay AID775 (SRMLSC, 2007).

Hit rate of the full screen: of about 130,000 compounds, about 900 (0.69%) were called active. The list comes from a sample in which actives are over-represented; it also holds similar structures and randomly drawn compounds. Unmarked numbers belong to inactive results.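 Rule for the calls: active = inhibition above a set limit, placed 3 SD over the median of all compounds (cut at about 26% in these data); inactive = the rest.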

This test in a line: compounds extending yeast replicative lifespan, primary screen, S. cerevisiae, OD615 (AID 775).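 Note: 0% = nicotinamide-treated wells and 100% = cells grown without nicotinamide.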 To be noted: S. cerevisiae growth with nicotinamide, at 10 µM, hits give high values, deaD strain in restrictive glucose medium. The procedure, abridged: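 Buffer or medium: CSMM-D glucose medium, restrictive; test system: modified budding yeast, DeaD strain; compound: single dose 10 µM compound, 0.25% DMSO; schedule: culture preincubation 4 h, compound exposure 48 h, both 30 °C; detection: optical density (absorbance) at 615 nm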
For the compound `COC(=O)c1cn(C)c2ccc(S(=O)(=O)N3CC(C)CC(C)C3)cc2c1=O` (stereo not drawn), the inhibition of the nicotinamide effect was -19.7%.

Regarding `CCOc1ccc(S(=O)(=O)N(CC(=O)O)c2ccccc2)cc1`, the inhibition of the nicotinamide effect was -6.31%. Then `COC(=O)c1ccccc1SC1CC(=O)N(c2cccc(C)c2)C1=O` (stereo not drawn), with -3.77%; and `Cc1c(C2=CCN(S(=O)(=O)c3ccc(Cl)cc3)CC2)c2ccccc2n1C`, with 2.05%; and `O=C(Oc1ccc([N+](=O)[O-])cc1)c1ccc2ccccc2n1`, with 75.9% (active). Then `COCC(C)N=CC1=C(O)CC(C)(C)CC1=O` (stereo not drawn), with -1.64%; and `COc1cccc(NC(=O)CC(c2ccc(OC(C)C)cc2)c2ccccc2OC)c1` (stereo not drawn), with 9.84%; and `O=C(NC(=O)c1ccccc1)NC(=O)c1ccccc1`, with -15.8%. `Cc1[nH]c2ccccc2c1/C=N\NC(=O)Cn1nnc(-c2ccccc2)n1`: the inhibition of the nicotinamide effect is 1.83%. Consider `Cn1cc([N+](=O)[O-])c(C(=O)Nc2cnn(Cc3ccc(F)cc3)c2)n1`, for which the inhibition of the nicotinamide effect is 10.4%. As to `CCCCN(CC)C(=O)c1ccc2c(c1)OCO2`, the inhibition of the nicotinamide effect was -2.79%. As for `COc1ccc(C(=O)NNS(=O)(=O)c2ccc(C)cc2)cc1`, the inhibition of the nicotinamide effect is 3.8%. `CCn1nc(C(=O)OCC(=O)N2c3ccccc3CC2C)c2ccccc2c1=O` (stereo not drawn): the inhibition of the nicotinamide effect is -14.7%. Then `CN(C)C(CNC(=O)c1ccc(S(=O)(=O)NCc2ccco2)cc1)c1ccccc1` (stereo not drawn), with 3.63%; and `O=C(Nc1ccc2ccccc2c1)/C(=C\c1ccc2c(c1)OCO2)NC(=O)c1ccco1`, with 2.64%; and `CCCN1C(=O)C(Cc2nc3ccccc3c(=O)n2-c2ccccc2)c2cc(C)ccc21` (stereo not drawn), with 38.7% (active). Then `CCn1ncc(CNC(=O)C2(C)CC2(Br)Br)c1C` (stereo not drawn), with 9.74%. Then `CNC(=S)N1CCN(c2ccccn2)CC1`, with 1.57%. For `COc1ccc(/C=C(/CC(=O)Nc2ccc(C)cc2)c2nc3ccccc3s2)cc1`, the inhibition of the nicotinamide effect is -0.84%.

For the compound `CCCCSc1[nH]c(=O)c(C(=O)OCC)cc1C#N`, the inhibition of the nicotinamide effect is 35.7% (active).

Take `COc1ccc(/C=N/NC(=O)c2ccc(Cl)cc2)cc1COC(C)=O`: the inhibition of the nicotinamide effect is -4.25%. Then `Cc1nn(CC(=O)Nc2ccc(N(C)C)cc2)c(C)c1[N+](=O)[O-]`, with -0.66%; and `CCC(=NC1CC(C)(C)NC(C)(C)C1)C1=C(O)CC(C)(C)CC1=O`, with 36.4% (active); and `CCOC12CC(C)(C)CC(C)(CC3=C1C(=O)CC(C)(C)C3)C2` (stereo not drawn), with 7.4%.

In the case of `CCc1cc(-c2n[nH]c(=S)n2CC(C)C)cs1`, the inhibition of the nicotinamide effect was 7.5%.

Consider `CCOC(=O)C1CCN(C(=O)/C=C/c2cc(OC)c(OC)c(OC)c2)CC1`, for which the inhibition of the nicotinamide effect is -0.86%. Then `Cc1nc2c(C(=O)NCc3cccs3)cnn2c(C)c1Cc1ccc(F)cc1`, with 7.32%; and `COc1ccc(NC(=O)/C(Cl)=C(/Cl)S(=O)Cc2ccc(C)cc2)cn1` (stereo not drawn), with 45.5% (active). Then `Nc1nc(SCC(=O)NNc2c(Cl)cc(Cl)cc2Cl)n[nH]1`, with 1.57%; and `Oc1ccc(Cl)cc1/C=N/c1nc2ccccc2[nH]1`, with 6.53%. Then `Cc1cc(O)ccc1NC1=CC(=O)CC(C)(C)C1`, with 11.5%; and `CC(C)Oc1c(Br)cc(Br)cc1/C=N/NC(N)=S`, with 0.87%; and `Cc1ccc(SCCC(=O)NC(C(C)C)C(C)C)cc1`, with 1.38%.

In the case of `Cc1ccccc1N/C(SCc1ccc(Cl)cc1)=C(/C#N)C(N)=O`, the inhibition of the nicotinamide effect was 1.27%. Then `O=S(=O)(ON(c1ccccc1)S(=O)(=O)c1ccccc1)c1ccccc1`, with 43.7% (active). Then `COc1ccc(C(CC(=O)c2ccccc2)S(=O)(=O)c2ccccc2)cc1` (stereo not drawn), with -1.04%. Then `COc1ccc(C(CC(=O)Nc2ccc(C)cc2)NC(=O)C(F)(F)F)cc1` (stereo not drawn), with -0.39%; and `CC(C)(C)OC(=O)N/N=C/c1ccc(C(=O)O)cc1`, with -2.34%. Regarding `CCc1ccc2c(c1)C(c1ccc([N+](=O)[O-])cc1)=NNC(c1ccccc1)=N2`, the inhibition of the nicotinamide effect is -1.67%. Then `Cc1nnc(NC(=O)/C=C/c2ccco2)s1`, with -3.6%.

For the compound `Cc1cccc(NC(=O)/C=C/c2ccc3c(c2)OCO3)n1`, the inhibition of the nicotinamide effect was -5.25%.

In the case of `CCOc1ncccc1C(=O)N(C)CC(=O)Nc1ccc(F)cc1`, the inhibition of the nicotinamide effect was 0.31%.

On to `Cc1cc(C=O)c(C)n1-c1ccc(NC2CCCCC2)c([N+](=O)[O-])c1`, for which the inhibition of the nicotinamide effect is -25.3%. Then `CCn1c(NC(=O)c2nn(C)cc2Br)nc2ccccc21`, with -7.14%; and `CC(=O)c1c(O)cc2n(c1=O)-c1ccc(Cl)cc1C2(C)C`, with 50.9% (active).

For the compound `CC(C)(C)c1ccc(C(=O)CSc2ncn[nH]2)cc1`, the inhibition of the nicotinamide effect was -10.2%. Then `COCCn1c(=O)[nH]c(=O)c2cc(C(=O)c3cc(OC)ccc3O)cnc21`, with -5.05%. For the compound `CCN1CCN(C(c2cccnc2)c2cc(Cl)c3cccnc3c2O)CC1` (stereo not drawn), the inhibition of the nicotinamide effect was 30.4% (active). Regarding `COc1cc(NC(=S)NNC(=O)CC(C)C)c(OC)cc1Cl`, the inhibition of the nicotinamide effect is 0.62%. Then `O=C(CN1C2=NCCN2c2ccccc21)c1cccs1`, with 0.42%. Then `O=C(Nc1cccc([N+](=O)[O-])c1)c1ccc2c(c1)OCO2`, with -0.87%; and `Cc1cccc(C(=O)c2cccc(C)c2)c1`, with -6.29%; and `Cc1ccc(C(=O)OCc2nc(N)nc(Nc3ccccc3C)n2)cc1`, with -3.73%. Then `COC(=O)c1ccc(/C=N\n2c(C)nnc2C)cc1`, with 27.3% (active); and `CCOC(=O)NN1C(=O)c2ccccc2NC1c1cccc(O)c1` (stereo not drawn), with -1.57%. For the compound `COc1ccc(C)cc1NC(=O)C(OC(=O)c1cccc(S(=O)(=O)N(C)c2ccccc2)c1)c1ccccc1` (stereo not drawn), the inhibition of the nicotinamide effect is -5.56%. As to `CC1CC(C)CN(S(=O)(=O)c2cccc(C(=O)N3C(=O)c4cccc(N)c4C3=O)c2)C1` (stereo not drawn), the inhibition of the nicotinamide effect is 86.5% (active). Regarding `Cc1cc(Cl)ccc1OCCCC(=O)NCc1ccncc1`, the inhibition of the nicotinamide effect was 1.85%.

On to `COc1cc(/C=N\NC(=O)c2nonc2N)c(OC)cc1Br`, for which the inhibition of the nicotinamide effect was 5.5%.

In the case of `CC(C)C(C)(C#N)NC(=O)CSc1nc2scc(-c3ccccc3)c2c(=O)[nH]1` (stereo not drawn), the inhibition of the nicotinamide effect is 7.12%. Then `Cc1noc(/C=C/c2ccco2)c1S(=O)(=O)N1CCC(C(=O)Nc2ccc(Cl)cn2)CC1`, with 10.7%; and `Cc1ccc(S(=O)(=O)N(CC(=O)Nc2cccc([N+](=O)[O-])c2)Cc2ccc(Cl)cc2)cc1`, with -5.04%; and `O=C1Cc2ccccc2Sc2ccc(Cl)cc21`, with 38.7% (active). Then `Cc1cc(Cl)ccc1NC(=S)NCCCN1CCCC1=O`, with 3.7%; and `CC(Sc1nc(-c2ccccc2)cc(C(F)(F)F)n1)C(=O)Nc1ccc2c(c1)OCO2` (stereo not drawn), with -1.2%; and `O=S(=O)(NCCSc1ccccn1)c1ccc(Cl)cc1`, with 10.5%. Then `Cc1sc(NC(=S)NC(=O)c2cccs2)nc1-c1ccc(CC(C)C)cc1`, with -13.7%. Take `CCOc1ccccc1/C=c1\sc2nc(-c3ccco3)nn2c1=O`: the inhibition of the nicotinamide effect was 21.5%. Then `Cc1cc(/C=C(/C#N)C(=O)Nc2ccc(Cl)cc2)c(C)n1-c1cccnc1`, with 0.59%; and `CC1(c2ccccc2)CC(C)(C)N(C(=O)c2cc([N+](=O)[O-])cc([N+](=O)[O-])c2)c2ccccc21` (stereo not drawn), with -0.09%. Then `Cc1nccn1CC(=O)N/N=C/c1ccc(O)c(O)c1`, with 0.31%; and `S=C(NCCc1ccccc1)NCC1CCCO1` (stereo not drawn), with 1.76%. On to `Cc1cc(C(=O)N/N=C/c2cc([N+](=O)[O-])cc(C)c2O)n[nH]1`, for which the inhibition of the nicotinamide effect is -1.48%. Then `CN(c1ccccc1)c1nc(N)c([N+](=O)[O-])c(NCc2ccco2)n1`, with 8.11%; and `Cc1ccccc1C(OCCN(C)C)C1CCCCC1` (stereo not drawn), with -0.42%; and `CC1CN(S(=O)(=O)c2ccc(C(=O)Nc3sccc3C(N)=O)cc2)CC(C)O1` (stereo not drawn), with 0.65%. Then `CC12CCC(C(=O)N(c3cccc(Cl)c3)C1=O)C2(C)C` (stereo not drawn), with 3.45%; and `O=C(N/N=C/c1coc2ccccc2c1=O)c1cc2ccccc2o1`, with 19.2%; and `COc1cccc(NC(=O)Cc2ccc(C)cc2)c1`, with -12.4%.

In the case of `COC(=O)C1=NNC2(c3ccc(C)cc3)C(=O)N(c3cccc(C)c3C)C(=O)C12` (stereo not drawn), the inhibition of the nicotinamide effect is 14.3%. Then `CCOC(=O)N1CCN(C(c2cccnc2)c2ccc3cccnc3c2O)CC1` (stereo not drawn), with -7.28%; and `O=C(C(Cl)Cl)N1CCN(c2ccccn2)CC1`, with 1.15%. Then `CCCc1cc(=O)[nH]c(SCc2cc(=O)oc3c(C)c(C)ccc23)n1`, with 4.9%; and `CCOC(=O)c1c(NC(=O)Cn2nc(C(F)(F)F)cc2C)sc2c1CCC2`, with -3.99%; and `O=C(/C=C/NCc1ccc(F)cc1)c1ccccc1`, with 26.6% (active). Then `Cc1cc(C)c(NC(=S)N2CCCC2C(=O)O)c(C)c1` (stereo not drawn), with -4.99%; and `COc1ccc([C@H]2[C@H](C(C)=O)N3N=Cc4ccccc4C3C23C(=O)OC(C)(C)OC3=O)cc1` (stereo partly drawn), with 30.5% (active). For the compound `CC(NC(=S)Nc1ccc(S(N)(=O)=O)cc1)c1ccc2c(c1)OCO2` (stereo not drawn), the inhibition of the nicotinamide effect is -4.33%. Consider `S=C(Nc1cccc(Cl)c1)Nc1ccc2cn[nH]c2c1`, for which the inhibition of the nicotinamide effect was 32.1% (active). In the case of `COc1ccc(-c2cc(C(F)(F)F)nc(S(C)(=O)=O)n2)cc1OC`, the inhibition of the nicotinamide effect was 48.9% (active). Then `S=C1Nc2cc(Cl)ccc2Sc2ccccc21`, with 2.87%; and `Cc1ccc2sc(NNC(=O)c3ccc4c(c3)OCCO4)nc2c1C`, with 0%.

Take `CCCn1c(=O)c(-c2ccccc2)c(O)c2ccccc21`: the inhibition of the nicotinamide effect was 3.34%.
